Measurements reported in ChEMBL document CHEMBL1132146, “Chemical stability and fate of the cytostatic drug ifosfamide and its N-dechloroethylated metabolites in acidic aqueous solutions” (J Med Chem, 1999).

Experiments:
[1] = pKa. (dissociation constant) of the compound; assay type: physicochemical
In short: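 ³¹P NMR titration at 25 °C in aqueous 0.1 M NaCl to keep ionic strength constant. pH adjusted with NaOH or HCl and measured before and after each spectrum. pKa calculated from the pH dependence of the chemical shift.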

P388 [2] = assay: In vivo antitumor activity against murine P388 leukemia; Effective; assay type: functional, organism-based; conditions: Mus musculus
[3] = acute toxicity against mouse after ip administration; assay type: organism-based; conditions: in vivo
In short: (§1)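 Single iv or ip injection; two female SD rats or male CD2F1 mice per dose group. Lethality and clinical signs of toxicity observed for 28 days to give an approximate LD50. Animals kept specific-pathogen-free with pellet diet and acidified water (pH 3) ad libitum.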

[4] = acute toxicity against rat after iv administration; assay type: organism-based; conditions: in vivo; in short: as §1
L1210 = assay: In vitro antitumor activity against murine leukemic L1210 cells; No activity; assay type: functional, cell-based; conditions: Mus musculus
P388 [5] = assay: In vivo antitumor activity against murine P388 leukemia; No activity; assay type: functional, organism-based; conditions: Mus musculus

Compound	pKa [1]	Activity (P388 [2])	LD50 [3] [mg/kg]	LD50 [4] [mg/kg]	Activity (L1210)	Activity (P388 [5])
O=P1(O)NCCCO1	4.1	–	–	–	–	–
NP(=O)(O)OCCCNCCCl	2.3	–	–	–	–	–
O=P1(NCCCl)OCCCN1CCCl (centres undefined) [IFOSFAMIDE]	–	Effective	700	300	–	–
O=P1(NCCCl)NCCCO1 (centres undefined)	–	–	–	800	No activity	No activity
O=P(O)(O)OCCCN1CC1	–	–	180	–	No activity	No activity
NP1(=O)NCCCO1 (centres undefined)	–	–	–	–	No activity	–
NP1(=O)OCCCN1CCCl (centres undefined)	–	–	–	> 1000	–	–
O=P(O)(OCCCNCCCl)OP(=O)(O)OCCCNCCCl	–	–	> 1000	–	No activity	No activity
O=P(O)(O)OCCCNCCCl	–	–	–	800	No activity	No activity
